Experimental data taken from ChEMBL document CHEMBL4715928, “Discovery of Dipeptides as Potent Botulinum Neurotoxin A Light-Chain Inhibitors” (ACS Med Chem Lett, 2021).

Tests used:
Clostridium botulinum = assay: Zinc chelating activity mediated inhibition of Clostridium botulinum BoNT/A LC activity at 15 uM using SNAPtide as substrate measured for 10 mins by FRET assay relative to control
Method in brief: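 Recombinant BoNT/A light chain at 20 nM, 8 μM SNAPtide FRET substrate, each dipeptide tested at 15 μM. Reactions were run in triplicate, and percent inhibition is the mean of the three.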

[1] = Zinc chelating activity mediated inhibition of Clostridium botulinum BoNT/A LC activity using SNAPtide as substrate measured for 10 mins by FRET assay
Method in brief: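 BoNT/A light chain at 20 nM was incubated with 8 μM SNAPtide substrate across a range of dipeptide concentrations. IC50 values were derived from the concentration series.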

Row | SMILES | inhibition (Clostridium botulinum) [%] | IC50 [1] [nM]
1 | CC[C@H](C)[C@H](NC(=O)[C@@H](Cc1ccccc1)NS(=O)(=O)c1ccc(-c2ccc(Cl)cc2)cc1)C(=O)NO | 41 | –
2 | CC[C@H](C)[C@H](NS(=O)(=O)c1ccc(-c2ccc(Cl)cc2)cc1)C(=O)NC(C)(C)C(=O)NO | 11 | –
3 | CC[C@H](C)[C@H](NC(=O)[C@H](Cc1ccccc1)NS(=O)(=O)c1cccc(Cl)c1)C(=O)NO | 79 | –
4 | CC[C@H](C)[C@H](NC(=O)[C@H](Cc1ccccc1)NS(=O)(=O)c1ccc(C2CCCCC2)cc1)C(=O)NO | 57 | –
5 | CCOc1ccc(S(=O)(=O)N[C@@H](Cc2ccccc2)C(=O)N[C@H](C(=O)NO)[C@@H](C)CC)cc1OCC | 22 | –
6 | CC[C@H](C)[C@H](NC(=O)[C@H](C)NS(=O)(=O)c1ccc(-c2ccc(Cl)cc2)cc1)C(=O)NO | 31 | –
7 | CC[C@H](C)[C@@H](NC(=O)[C@@H](Cc1ccccc1)NS(=O)(=O)c1ccc(-c2ccc(Cl)cc2)cc1)C(=O)NO | 63 | –
8 | CCC[C@H](NC(=O)[C@H](Cc1ccccc1)NS(=O)(=O)c1cc(Cl)cc(Cl)c1)C(=O)NO | – | 43
9 | CC[C@H](C)[C@H](NS(=O)(=O)c1ccc(-c2ccc(Cl)cc2)cc1)C(=O)N[C@@H](C)C(=O)NO | 55 | –
10 | CC[C@H](C)[C@H](NC(=O)[C@@H](NS(=O)(=O)c1cc(Cl)cc(Cl)c1)C(C)C)C(=O)NO | – | 69
11 | CCC[C@H](NC(=O)[C@@H](NS(=O)(=O)c1ccc(-c2ccc(Cl)cc2)cc1)[C@@H](C)CC)C(=O)NO | – | 1000
12 | CC[C@H](C)[C@H](NC(=O)[C@H](Cc1ccccc1)NS(=O)(=O)c1ccc(-c2ccccc2)cc1)C(=O)NO | 77 | –
13 | CC[C@H](C)[C@H](NS(=O)(=O)c1ccc(-c2ccc(Cl)cc2)cc1)C(=O)N[C@@H](C(=O)NO)[C@@H](C)CC | 57 | –
14 | CC[C@H](C)[C@H](NC(=O)[C@H](CC(C)C)NS(=O)(=O)c1ccc(-c2ccc(Cl)cc2)cc1)C(=O)NO | 100 | –
15 | CC[C@H](C)[C@H](NC(=O)[C@H](Cc1ccccc1)NS(=O)(=O)c1ccc(Cl)cc1)C(=O)NO | 77 | –
16 | CC[C@H](C)[C@H](NS(=O)(=O)c1ccc(-c2ccc(Cl)cc2)cc1)C(=O)N[C@@H](Cc1ccccc1)C(=O)NO | 44 | –
17 | CC[C@H](C)[C@H](NC(=O)[C@H](Cc1ccccc1)NS(=O)(=O)c1ccccc1)C(=O)NO | 52 | –

Row | SMILES | inhibition (Clostridium botulinum) [%] | IC50 [1] [nM]
18 | CC[C@H](C)[C@H](NS(=O)(=O)c1cc(Cl)cc(Cl)c1)C(=O)N[C@@H](CC(C)C)C(=O)NO | – | 150
19 | CC[C@H](C)[C@H](NS(=O)(=O)c1ccc(-c2ccc(Cl)cc2)cc1)C(=O)NCC(=O)NO | 18 | –
20 | CC(C)[C@H](NC(=O)[C@H](Cc1ccccc1)NS(=O)(=O)c1cc(Cl)cc(Cl)c1)C(=O)NO | – | 21
21 | CC[C@H](C)[C@H](NC(=O)[C@H](Cc1ccccc1)NS(=O)(=O)c1cccc(C(C)(C)C)c1)C(=O)NO | 93 | –
22 | CC[C@H](C)[C@H](NC(=O)[C@@H](NS(=O)(=O)c1ccc(-c2ccc(Cl)cc2)cc1)[C@@H](C)CC)C(=O)NO | 85 | –
23 | CC[C@H](C)[C@H](NS(=O)(=O)c1ccc(-c2ccc(Cl)cc2)cc1)C(=O)NCCC(=O)NO | 62 | –
24 | CC[C@H](C)[C@H](NC(=O)[C@@H](NS(=O)(=O)c1ccc(-c2ccc(Cl)cc2)cc1)C(C)C)C(=O)NO | – | 2900
25 | CC[C@H](C)[C@H](NC(=O)[C@H](Cc1ccccc1)NS(=O)(=O)c1ccc(-c2ccc(Cl)cc2)cc1)C(=O)NO | 100 | 2400
26 | CC[C@H](C)[C@H](NC(=O)[C@H](Cc1ccccc1)NS(=O)(=O)c1c(Cl)cccc1Cl)C(=O)NO | 83 | –
27 | CC[C@H](C)[C@H](NC(=O)C(C)(C)NS(=O)(=O)c1ccc(-c2ccc(Cl)cc2)cc1)C(=O)NO | 84 | –
28 | CC[C@H](C)[C@@H](NC(=O)[C@H](NS(=O)(=O)c1ccc(-c2ccc(Cl)cc2)cc1)[C@@H](C)CC)C(=O)NO | 48 | –
29 | CC[C@H](C)[C@@H](NS(=O)(=O)c1ccc(-c2ccc(Cl)cc2)cc1)C(=O)N[C@@H](Cc1ccccc1)C(=O)NO | 62 | –
30 | CC[C@H](C)[C@H](NC(=O)[C@H](NS(=O)(=O)c1ccc(-c2ccc(Cl)cc2)cc1)[C@@H](C)CC)C(=O)NO | 69 | –
31 | CC[C@H](C)[C@H](NC(=O)[C@H](Cc1ccccc1)NS(=O)(=O)c1cc(Cl)cc(Cl)c1)C(=O)NO | 100 | 150
32 | CC[C@H](C)[C@H](NC(=O)[C@H](Cc1ccccc1)NS(=O)(=O)c1ccc(Br)cc1)C(=O)NO | 87 | –
33 | CCC[C@H](NC(=O)[C@@H](NS(=O)(=O)c1cc(Cl)cc(Cl)c1)[C@@H](C)CC)C(=O)NO | – | 89
